The results in this text go back to article PMC8358123 (International Journal for Parasitology: Drugs and Drug …, 2021).

Data set [1] deals with T. cruzi Tulahuen CL2 β-galactosidase strain. The data set can be described thus: In vitro activity against T. cruzi intracellular amastigotes in MRC-5SV2 cells. The class given is cell-based. The settings on record: Trypanosoma cruzi, MRC-5 SV2, 168 h, read-out: T. cruzi EC50. The method, boiled down:
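Nifurtimox-sensitive Tulahuen CL2 β-galactosidase parasites infected MRC-5SV2 fibroblasts in MEM with 200 mM L-glutamine, 16.5 mM NaHCO3 and 5% inactivated FCS, at 37 °C and 5% CO2. Wells held 4×10^3 cells and 4×10^4 parasites. Test compound was given as ten 4-fold dilutions (top 64 μM, <1% DMSO) for 7 days. CPRG was then added for 4 h at 37 °C and absorbance read at 540 nm. IC50 from % reduction versus untreated-infected controls; mean ± SEM, 2–4 experiments. Benznidazole reference.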

The subject of data set [2] is T. b. brucei (Squib 427 strain). The data set can be described thus: In vitro activity against T. b. brucei. It counts as cell-based. The settings on record: Trypanosoma brucei, read-out: T. b. bruc. EC50.
Data set [3] has as its system T. b. rhodesiense (STIB-900 strain). The data set can be described thus: In vitro activity against T. b. rhodesiense. It counts as cell-based. Particulars: Trypanosoma brucei, read-out: T. b. rhod. EC50. In short, it runs like this: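 STIB-900 parasites, axenic in HMI-9 with 10% FBS at 37 °C and 5% CO2, seeded at 4×10^3 parasites/well. Test compound was given as ten 4-fold dilutions (top 64 μM, <1% DMSO). Growth period […], then resazurin added and fluorescence measured after 24 h. IC50 from a sigmoid variable-slope fit versus untreated controls; mean ± SEM, 2–4 experiments. Suramin as reference.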

Data set [4] in a line: MRC-5SV2 cytotoxicity. It counts as cell-based, human. Particulars: human, MRC-5SV2 cells. In short, it runs like this:
(§1)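 MRC-5SV2 cells (3×10^4 cells/mL) in MEM with Earl's salts, L-glutamine, NaHCO3 and 5% inactivated FCS, at 37 °C and 5% CO2. Exposure to test compound (ten 4-fold dilutions, top 64 μM, <1% DMSO) lasted 3 days. Resazurin was then added for 4 h at 37 °C, with fluorescence read at ex 550/em 590 nm. CC50 from % reduction relative to untreated (100%) and medium-only (0%) controls.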

The nature of data set [5]: PMM cytotoxicity. The class given is cell-based, mouse. The settings on record: Swiss, mouse.
In data set [6] the test system is primary peritoneal mouse macrophages (PMM). Briefly: PMM cytotoxicity. The class given is cell-based. Particulars: read-out: PMM CC50; primary peritoneal mouse macrophages.
Data set [7] is described as follows: Microsomal stability assay, hamster. The class given is in vitro ADME. The settings on record: hamster microsomal (S9) fractions, % remaining parent compound; for remaining at 0 h: 0 min; for remaining at 0.25 h: 15 min; for remaining at 0.5 h: 30 min; for remaining at 1 h: 60 min.
The nature of data set [8]: Microsomal stability assay, human. The settings on record: pooled human liver microsomes (microsomal (S9) fractions), % remaining parent compound; for remaining at 0 h: 0 min; for remaining at 0.25 h: 15 min; for remaining at 0.5 h: 30 min; for remaining at 1 h: 60 min. The class given is in vitro ADME.
Data set [9] relates to L. infantum MHOM/MA (BE)/67. The class given is cell-based, Leishmania infantum. The method, boiled down: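 Intracellular amastigotes of hamster spleen origin infected Swiss mouse peritoneal macrophages (elicited 2 days with 2% potato starch), in RPMI-1640 with 5% inactivated FCS, at 37 °C and 5% CO2, 4.5×10^5 parasites/well. Test compound (ten 4-fold dilutions, top 64 μM, <1% DMSO) was added 2 h post-infection. After 5 days, amastigotes/macrophage were counted after 10% Giemsa. IC50 was derived from % reduction versus controls; mean ± SEM, 2–4 experiments. Miltefosine reference.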

For data set [10], the system named is MRC-5SV2 cells. Briefly: MRC-5SV2 cytotoxicity. It counts as cell-based, human. Particulars: read-out: MRC-5 CC50, 3 days incubation. The method, boiled down:
as §1

[11] abbreviates: MRC-5 CC50, MRC-5SV2 cells, 3 days incubation.
The mark [12] stands for this setting: PMM CC50, primary peritoneal mouse macrophages.

SMILES strings stand for the structures. Where only a bound is given, the exact number is not on record here.

Consider `Cc1ncnc2c1c(Cl)cn2[C@@H]1O[C@H](CO)[C@@H](O)[C@H]1O` [compound 7], for which the values for the EC50 in data set [1], in [2] and in data set [3] were 3.61 ± 1.24 µM, 4.78 ± 2.19 µM and 0.84 ± 0.63 µM, respectively. Also, the CC50 at 3 days in [4] (setting [11]) came out at 54.8 ± 2.52 µM. The molecule also came in with a CC50 at 5 days in data set [5] (setting [12]) greater than 64 µM. Further, in [6], the CC50 was found to be 32 µM. Besides, the fraction remaining at 0 h in [7] (CYP – NADPH (Phase-I)), in [7] (UGT Enz. (Phase-II)), in [8] (CYP – NADPH (Phase-I)) and in [8] (UGT Enz. (Phase-II)) was 100% throughout. Further, the fraction remaining at 0.25 h in data set [7] (CYP – NADPH (Phase-I)) came out at 95%; in data set [7] (UGT Enz. (Phase-II)), 96%; in [8] (CYP – NADPH (Phase-I)) it was 96%; in data set [8] (UGT Enz. (Phase-II)) it was 102%. The share remaining at 0.5 h in data set [7] (CYP – NADPH (Phase-I)) was 93%; in [7] (UGT Enz. (Phase-II)), 100%; in data set [8] (CYP – NADPH (Phase-I)), 97%; in data set [8] (UGT Enz. (Phase-II)) it was 97%. In addition, the fraction remaining at 1 h in data set [7] (CYP – NADPH (Phase-I)) worked out at 93%; in data set [7] (UGT Enz. (Phase-II)), 102%; in [8] (CYP – NADPH (Phase-I)) it was 96%; in [8] (UGT Enz. (Phase-II)), 96%.

For `CCc1cn([C@@H]2O[C@H](CO)[C@@H](O)[C@H]2O)c2ncnc(C)c12` [compound 13], the EC50 in data set [1] stood at 2.54 ± 0.47 µM; in data set [2], 0.75 ± 0.18 µM; in [3] it was 0.43 ± 0.06 µM. Besides, the “fold improved activity against L. infantum compared to the 7-methyl analogue 9” value in data set [9] (versus compound 9) is 8 fold. The molecule also displayed a CC50 at 3 days in [4] (setting [11]) greater than 64 µM. In data set [5] (setting [12]), this molecule came in with a CC50 at 5 days greater than 64 µM. The amount remaining at 0 h in data set [7] (CYP – NADPH (Phase-I)), in [7] (UGT Enz. (Phase-II)), in [8] (CYP – NADPH (Phase-I)) and in data set [8] (UGT Enz. (Phase-II)) was 100% throughout. In addition, the fraction remaining at 0.25 h in [7] (CYP – NADPH (Phase-I)) was 93%; in data set [7] (UGT Enz. (Phase-II)), 101%; in data set [8] (CYP – NADPH (Phase-I)), 89%; in data set [8] (UGT Enz. (Phase-II)), 105%. In addition, the share remaining at 0.5 h worked out at 102% in [7] (CYP – NADPH (Phase-I)), 103% in data set [7] (UGT Enz. (Phase-II)), 92% in data set [8] (CYP – NADPH (Phase-I)) and 102% in data set [8] (UGT Enz. (Phase-II)). Also, the fraction remaining at 1 h in [7] (CYP – NADPH (Phase-I)) came to 91%; in data set [7] (UGT Enz. (Phase-II)) it was 108%; in [8] (CYP – NADPH (Phase-I)), 96%; in data set [8] (UGT Enz. (Phase-II)), 96%.

In the case of `Cc1ncnc2c1c(C1=CCN(C)CC1)cn2[C@@H]1O[C@H](CO)[C@@H](O)[C@H]1O` [compound 23], the EC50 in [1] was greater than 64 µM; in data set [9] (Leishmania infantum, Macrophage, in Mus musculus, 120 h, read-out: L. inf. EC50), greater than 64 µM; in data set [2], greater than 64 µM; in data set [3] it was greater than 64 µM. The molecule also came in with a CC50 at 3 days in [4] greater than 64 µM. This molecule returned a CC50 at 5 days in data set [5] greater than 64 µM.

As for `CCc1cn([C@@H]2O[C@H](CO)[C@@H](O)[C@H]2O)c2ncnc(N)c12` [compound 39, 7-ethyl-7-deazaadenosine], the EC50 was found to be 0.99 ± 0.25 µM in data set [1], 0.65 ± 0.02 µM in data set [2] and 0.5 ± 0.03 µM in data set [3]. The midpoint of cytotoxicity in data set [4] (setting [11]), the CC50 at 3 days, lay at 50.4 µM. Also, the CC50 in data set [10] was greater than 64 µM. In addition, the CC50 at 5 days in [5] (setting [12]) is greater than 64 µM.

For `CCc1cn([C@@H]2O[C@H](CO)[C@@H](O)[C@H]2O)c2ncnc(OC)c12` [compound 41], the EC50 was greater than 64 µM in data set [1], 0.47 ± 0.01 µM in data set [2] and 1.31 ± 0.44 µM in data set [3]. For the same molecule, in [4] (setting [11]), the CC50 at 3 days was greater than 64 µM. Besides, the CC50 at 5 days in data set [5] (setting [12]) is greater than 64 µM.

Take `CCOc1ncnc2c1c(CC)cn2[C@@H]1O[C@H](CO)[C@@H](O)[C@H]1O` [compound 42]: the figures for the EC50 in data set [1], in data set [2] and in data set [3] were 7.71 ± 0.91 µM, 1.25 ± 0.06 µM and 2.06 ± 0.51 µM, respectively. This molecule gave a CC50 at 3 days in data set [4] (setting [11]) of 52.5 µM. Besides, the CC50 in data set [10] is greater than 64 µM. For the same molecule, in data set [5] (setting [12]), the CC50 at 5 days is greater than 64 µM.

By EC50 is commonly meant the concentration that produces a half-maximal response. For orientation: CC50 means the concentration at which the toxic effect on the cells reaches its halfway point.
